Screens as filed in PubChem.
Compounds with a hit are over-represented: about 2.5% of the library has one in this group of screens.
ABHD5-PLIN5 inh: ABHD5-PLIN5 protein interaction inhibition; Q00G26+Q8WTS1; Split G. princeps luciferase complementation, luminescence, 4 h; 360,000 tested, 0.78% active; inhibition, % at 4 µM;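 active means inhibition above the mean inhibition across every tested compound plus 3 SD, cut at about 22% in these data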;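 further: 0% = DMSO only wells and the 100% control is not disclosed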
MBD2 DNA inh: MBD2-methylated oligo binding inhibition. Q9UBB5. TR-FRET, MBD2 binding to methylated oligonucleotide. inhibition, % at 4.4 µM. 370,000 tested, 0.31% active. AID 686964; in the data active means inhibition above about 13%
Arr AP2 block: blocks beta-arrestin peptide binding to AP2 adaptin; FITC-arrestin peptide / GST-AP2 beads, flow cytometry; AP2 beta2 appendage carries R879A mutation; inhibition, % at 10 µM; 340,000 tested, 0.31% active;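 active means inhibition above a set limit, near 3 SD of compounds lacking own fluorescence, cut at about 54% in these data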;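 further: plate controls were DMSO wells for no effect and 5 µM unlabelled arrestin peptide for full effect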
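Material – GST-tagged AP2 beta2-adaptin appendage (R879A) on 4 µm glutathione beads · Probe or stimulus – fluorescein-tagged arrestin peptide at 50 nM final · Timing – 12 min plus 1 h, RT · Detection – bead flow cytometry, FITC channel · Read-out basis – inhibition as reduced fluorescein signal on beads, percent · Medium – PBS plus Tween 20 (0.05%) and BSA (0.1%)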
Rin1 Abl inh: human Rin1-Abl interaction inhibition; P00519+Q13671; 360,000 tested, 0.4% active; TR-FRET Rin1/Abl binding, biochemical; inhibition, % at 7.35 µM; in the data active means inhibition above about 5%, passing the limit was not always enough
Target sequence (P00519 whole entry, looked up): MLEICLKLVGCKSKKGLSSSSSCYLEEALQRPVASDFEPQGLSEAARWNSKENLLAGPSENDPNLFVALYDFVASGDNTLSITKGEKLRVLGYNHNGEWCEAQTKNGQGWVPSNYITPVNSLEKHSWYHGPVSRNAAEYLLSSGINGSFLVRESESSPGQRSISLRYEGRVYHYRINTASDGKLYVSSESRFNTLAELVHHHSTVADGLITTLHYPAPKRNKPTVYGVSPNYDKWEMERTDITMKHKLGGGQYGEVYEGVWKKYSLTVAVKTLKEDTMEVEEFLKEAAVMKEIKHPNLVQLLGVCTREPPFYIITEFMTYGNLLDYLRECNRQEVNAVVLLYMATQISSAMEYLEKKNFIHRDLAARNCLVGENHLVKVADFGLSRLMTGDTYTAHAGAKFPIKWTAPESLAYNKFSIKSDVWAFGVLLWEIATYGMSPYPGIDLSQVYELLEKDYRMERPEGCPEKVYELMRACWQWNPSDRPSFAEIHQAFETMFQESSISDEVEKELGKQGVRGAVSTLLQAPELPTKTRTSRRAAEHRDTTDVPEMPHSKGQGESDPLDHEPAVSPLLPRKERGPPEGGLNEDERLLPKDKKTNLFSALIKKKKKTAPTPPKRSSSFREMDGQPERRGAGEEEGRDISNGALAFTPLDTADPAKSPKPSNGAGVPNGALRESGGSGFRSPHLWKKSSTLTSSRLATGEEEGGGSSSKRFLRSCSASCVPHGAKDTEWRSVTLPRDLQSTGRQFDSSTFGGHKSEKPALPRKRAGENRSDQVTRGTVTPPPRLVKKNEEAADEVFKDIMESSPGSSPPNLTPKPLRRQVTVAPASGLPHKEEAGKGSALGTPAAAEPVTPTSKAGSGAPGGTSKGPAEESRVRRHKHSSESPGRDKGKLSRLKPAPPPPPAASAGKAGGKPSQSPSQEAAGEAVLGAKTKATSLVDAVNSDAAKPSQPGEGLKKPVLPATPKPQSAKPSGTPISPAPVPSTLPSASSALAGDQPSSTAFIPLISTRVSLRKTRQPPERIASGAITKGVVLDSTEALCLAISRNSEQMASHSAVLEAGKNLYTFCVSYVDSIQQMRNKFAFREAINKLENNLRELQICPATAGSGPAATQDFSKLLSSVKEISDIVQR
Target sequence (Q13671 whole entry, looked up): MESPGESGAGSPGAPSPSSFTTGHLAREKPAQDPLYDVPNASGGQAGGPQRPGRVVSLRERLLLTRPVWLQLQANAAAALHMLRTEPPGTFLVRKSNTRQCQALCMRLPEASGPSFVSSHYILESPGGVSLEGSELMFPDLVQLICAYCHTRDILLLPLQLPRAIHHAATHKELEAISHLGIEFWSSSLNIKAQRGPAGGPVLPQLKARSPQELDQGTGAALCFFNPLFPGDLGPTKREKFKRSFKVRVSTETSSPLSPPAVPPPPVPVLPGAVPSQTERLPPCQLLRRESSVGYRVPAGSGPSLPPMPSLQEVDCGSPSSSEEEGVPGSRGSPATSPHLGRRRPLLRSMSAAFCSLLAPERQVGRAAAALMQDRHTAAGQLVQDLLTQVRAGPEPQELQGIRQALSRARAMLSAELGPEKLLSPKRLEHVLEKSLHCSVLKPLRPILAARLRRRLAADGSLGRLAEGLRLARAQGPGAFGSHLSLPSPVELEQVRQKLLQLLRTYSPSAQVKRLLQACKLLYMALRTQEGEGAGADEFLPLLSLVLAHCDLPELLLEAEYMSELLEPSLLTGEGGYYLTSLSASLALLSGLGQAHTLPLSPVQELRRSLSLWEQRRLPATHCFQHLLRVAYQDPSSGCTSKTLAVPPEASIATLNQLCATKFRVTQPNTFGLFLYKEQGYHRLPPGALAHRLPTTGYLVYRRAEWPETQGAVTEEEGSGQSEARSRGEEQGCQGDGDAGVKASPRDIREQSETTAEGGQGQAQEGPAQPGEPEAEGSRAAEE
UHRF1 binding: blocks human UHRF1 binding to methylated DNA; Q96T88; UHRF1 binding to methylated oligo, TR-FRET; inhibition, % at 4.4 µM; 370,000 tested, 0.75% active; in the data active means inhibition above about 21%;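 further: UHRF1 SRA domain binding a hemimethylated CpG hairpin DNA probe; 0% = median of test compound wells and 100% = reference inhibitor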
B2AR ag: activates human beta-2 adrenergic receptor causing internalization; P07550; Am2.2-beta2AR cells, FAP receptor internalization, flow cytometry; response, % (no concentration beside the values); 340,000 tested, 0.43% active; AID 504454;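 active means response above a set limit, near 3 SD of response in nonfluorescent compounds, cut at about 42% in these data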
ABHD5-PLIN5 conf: confirmation of human ABHD5-PLIN5 interaction inhibitors; biochemical ABHD5-PLIN5 interaction, luminescence; 2,200 tested, 67% active; inhibition, % at 4 µM; shares compounds with ABHD5-PLIN5 inh; in the data active means inhibition above about 23%;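 further: 0% = DMSO vehicle wells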
HNF4 counter: active in HNF4 split-luciferase counter-screen for ABHD5-PLIN5 inhibitors; shares compounds with ABHD5-PLIN5 inh; HNF4 dimerization, luminescence, biochemical; inhibition, % at 4 µM; 2,200 tested, 77% active; AID 651674;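 active means mean inhibition across replicate wells exceeding the computed hit threshold, cut at about 13% in these data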;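 further: light from luciferase halves that rejoin when HNF4 fusion proteins dimerize; 0% = DMSO only wells and the 100% control is not given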
* hit, by the source's call.

How did Cc1ccc(C2=Nc3ccccc3SC(c3cccc([N+](=O)[O-])c3)C2)cc1 (stereo not drawn) do in these assays?
ABHD5-PLIN5 inh: 59*; MBD2 DNA inh: 6; Arr AP2 block: -2; Rin1 Abl inh: -1; UHRF1 binding: 4; B2AR ag: 4; ABHD5-PLIN5 conf: 3; HNF4 counter: 73*

How did O=c1[nH]c(Sc2ccc([N+](=O)[O-])cc2[N+](=O)[O-])nc2ccccc12 do in these assays?
ABHD5-PLIN5 inh: 41*; MBD2 DNA inh: 0; Arr AP2 block: 2; Rin1 Abl inh: 1; UHRF1 binding: -2; B2AR ag: 4; ABHD5-PLIN5 conf: 41*; HNF4 counter: 33*

Results for O=C(/C=C/c1ccc(F)cc1)c1ccccc1Br ?
ABHD5-PLIN5 inh: 56*; MBD2 DNA inh: -1; Arr AP2 block: 44; Rin1 Abl inh: 1; UHRF1 binding: -3; B2AR ag: 13; ABHD5-PLIN5 conf: 96*; HNF4 counter: 88*

What do the screens show for `CCCCNC(=O)C[C@@H]1C(=O)N(Cc2ccc(OC)cc2)/C2=C/CCCCC[C@@]21C(=O)OCC`?
MBD2 DNA inh: -6; UHRF1 binding: 3

What do the screens show for `Cc1cccc(NC(=O)CSc2nnc(-c3ccco3)c(-c3ccco3)n2)c1`?
ABHD5-PLIN5 inh: 26*; MBD2 DNA inh: 1; Arr AP2 block: 16; Rin1 Abl inh: 7; UHRF1 binding: 1; B2AR ag: -11; ABHD5-PLIN5 conf: 90*; HNF4 counter: 67*

What do the screens show for `O=C(NC1CCCCN(Cc2ccc(OC(F)(F)F)cc2)C1=O)c1ccc2ccccc2c1` (stereo not drawn)?
MBD2 DNA inh: 3; UHRF1 binding: 1

Results for Cc1ccc(/C=C2/CNC/C(=C/c3ccc(C)cc3)C2=O)cc1 ?
ABHD5-PLIN5 inh: 96*; MBD2 DNA inh: 3; Arr AP2 block: -6; Rin1 Abl inh: 1; UHRF1 binding: 2; B2AR ag: 2; ABHD5-PLIN5 conf: 100*; HNF4 counter: 94*

Results for Cc1ccc(NCc2nnc(SCC(=O)Nc3cc(C)on3)n2C)cc1 ?
ABHD5-PLIN5 inh: 8; MBD2 DNA inh: 6; Arr AP2 block: 21; Rin1 Abl inh: -1; UHRF1 binding: 2; B2AR ag: -5

How did CC(C)(C)C1CCC(=O)N(CCSc2ccccc2)CC1 (stereo not drawn) do in these assays?
ABHD5-PLIN5 inh: -1; MBD2 DNA inh: -3; Arr AP2 block: 30; Rin1 Abl inh: 1; UHRF1 binding: 5; B2AR ag: 1

What do the screens show for `CCn1c(C)nc2cc(C(=O)NNC(=O)Nc3cccc(Cl)c3)ccc21`?
ABHD5-PLIN5 inh: -2; MBD2 DNA inh: 0; Arr AP2 block: -3; Rin1 Abl inh: 2; UHRF1 binding: -2; B2AR ag: 7

Results for Cc1ccc2nc(-c3ccco3)c(Cc3cccc(F)c3)n2c1 ?
ABHD5-PLIN5 inh: 56*; MBD2 DNA inh: 4; Rin1 Abl inh: 0; UHRF1 binding: 18; ABHD5-PLIN5 conf: 11; HNF4 counter: 20*

Results for O=C(Cn1sc2ccccc2c1=O)Nc1ccc(Cl)cc1 ?
ABHD5-PLIN5 inh: 62*; MBD2 DNA inh: 1; Rin1 Abl inh: 0; UHRF1 binding: -2; ABHD5-PLIN5 conf: 83*; HNF4 counter: 118*

What do the screens show for `CC1(C)C(=O)C2(C(=O)NCc3ccccc3)CCC1C2` (stereo not drawn)?
ABHD5-PLIN5 inh: 0; MBD2 DNA inh: -3; Arr AP2 block: 5; Rin1 Abl inh: 2; UHRF1 binding: 3; B2AR ag: -6

What do the screens show for `O=C(c1cccs1)C1CCN(c2ncnc3sccc23)CC1`?
MBD2 DNA inh: -1; UHRF1 binding: -4

How did N#Cc1ccc(/C=C/C(=O)c2ccc3c(c2)OCO3)cc1 do in these assays?
ABHD5-PLIN5 inh: 33*; MBD2 DNA inh: -2; Arr AP2 block: 21; Rin1 Abl inh: 1; UHRF1 binding: 26*; B2AR ag: 6; ABHD5-PLIN5 conf: 88*; HNF4 counter: 82*

What do the screens show for `Cc1ccc(S(=O)(=O)N2CCN(C(=O)/C=C/c3ccco3)CC2)cc1`?
ABHD5-PLIN5 inh: 1; MBD2 DNA inh: 1; Arr AP2 block: -11; Rin1 Abl inh: -2; UHRF1 binding: 3; B2AR ag: -7

How did CCN1CCN(Cc2ccc(NC(=O)c3ccc(C)c(/C=C/c4cnc(Nc5cc(N6CCNCC6)nc(C)n5)cn4)c3)cc2C(F)(F)F)CC1 do in these assays?
ABHD5-PLIN5 inh: 28*; Arr AP2 block: 9; Rin1 Abl inh: -5; B2AR ag: -54; ABHD5-PLIN5 conf: 36*; HNF4 counter: 5

Results for O=C1C=CC2(C=C1)O[C@H](Cc1ccccc1)[C@@H](Cc1ccccc1)O2 ?
ABHD5-PLIN5 inh: 98*; MBD2 DNA inh: 2; Arr AP2 block: 9; Rin1 Abl inh: 1; UHRF1 binding: 5; B2AR ag: 38; ABHD5-PLIN5 conf: 103*; HNF4 counter: 109*

Results for O=C1NCCOc2ccccc21 ?
MBD2 DNA inh: 1; UHRF1 binding: 0

Results for O=C(c1cc(-c2cccc(Cl)c2)on1)N1CCCCCC1 ?
ABHD5-PLIN5 inh: 8; MBD2 DNA inh: 3; Arr AP2 block: 32; Rin1 Abl inh: -2; UHRF1 binding: 11; B2AR ag: -5

Results for CC(C)c1cc(C(=O)N(C2CCCCC2)C2CCCCC2)no1 ?
MBD2 DNA inh: 3; UHRF1 binding: 0

What do the screens show for `O=C1Nc2ccccc2/C1=C/C(=O)c1cccs1`?
ABHD5-PLIN5 inh: 32*; MBD2 DNA inh: -1; Arr AP2 block: -3; Rin1 Abl inh: 0; UHRF1 binding: -3; B2AR ag: 41; ABHD5-PLIN5 conf: 57*; HNF4 counter: 94*

How did CN(C)S(=O)(=O)c1ccc(C(=O)NCCN2C(=O)S/C(=C\c3cccnc3)C2=O)cc1 do in these assays?
ABHD5-PLIN5 inh: 6; MBD2 DNA inh: -1; Arr AP2 block: 0; Rin1 Abl inh: -1; UHRF1 binding: 0; B2AR ag: -16

Results for CCCn1c(=NC(=O)c2ccco2)c(C(=O)OCC)cc2c(=O)n3ccccc3nc21 ?
ABHD5-PLIN5 inh: 41*; MBD2 DNA inh: 3; Arr AP2 block: 34; Rin1 Abl inh: -4; UHRF1 binding: -13; B2AR ag: 8; ABHD5-PLIN5 conf: 11; HNF4 counter: 27*
